Source: ChEMBL document CHEMBL1155099, “Natural products in parallel synthesis: triazole libraries of nonactic acid” (2008)
The source made the active and inactive calls.

How the values were obtained:
Format in all cases: functional, organism-based
Candida albicans = assay: Antifungal activity against Candida albicans at 1 mM by almar blue dye reduction assay
In short: (§1)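 Single-point primary screen at 1 mM using Alamar Blue dye reduction as the growth read-out.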

Staphylococcus aureus = assay: Antibacterial activity against Staphylococcus aureus at 1 mM by almar blue dye reduction assay; in short: as §1
Bacillus cereus = assay: Antibacterial activity against Bacillus cereus at 1 mM by almar blue dye reduction assay; in short: as §1
Bacillus subtilis = assay: Antibacterial activity against Bacillus subtilis at 1 mM by almar blue dye reduction assay; in short: as §1
Cryptococcus neoformans = assay: Antifungal activity against Cryptococcus neoformans at 1 mM by almar blue dye reduction assay; in short: as §1
Escherichia coli = assay: Antibacterial activity against Escherichia coli at 1 mM by almar blue dye reduction assay; in short: as §1
Saccharomyces cerevisiae = assay: Antifungal activity against Saccharomyces cerevisiae at 1 mM by almar blue dye reduction assay; in short: as §1
Bacillus anthracis = assay: Antibacterial activity against Bacillus anthracis at 1mM by almar blue dye reduction assay
Pseudomonas aeruginosa = assay: Antibacterial activity against Pseudomonas aeruginosa at 1 mM by almar blue dye reduction assay; in short: as §1

Measured: Activity

CCN(CC)C(=O)[C@H](C)[C@H]1CC[C@@H](C[C@@H](C)n2cc(C#CCNCCOC)nn2)O1
inactive: all assays above

C[C@H](C[C@@H]1CC[C@H]([C@@H](C)C(=O)N2CCN(CC3CCCO3)CC2)O1)n1cc(C#Cc2ccccc2)nn1 (some centres not stated)
inactive: all assays above

C[C@H](C[C@@H]1CC[C@H]([C@@H](C)C(=O)N(C)Cc2ccccc2)O1)n1cc(C#CCOc2ccc(Br)cc2)nn1
inactive: all assays above

C[C@H](C[C@@H]1CC[C@H]([C@@H](C)C(=O)N(C)Cc2ccccc2)O1)n1cc(C#Cc2ccc(Oc3ccccc3)cc2)nn1
inactive: all assays above

CCN(CC)C(=O)[C@H](C)[C@H]1CC[C@@H](C[C@@H](C)n2cc(C#Cc3ccc(C(F)(F)F)cc3)nn2)O1
inactive: all assays above

CCN(CC)C(=O)[C@H](C)[C@H]1CC[C@@H](C[C@@H](C)n2cc(C#CCc3ccccc3)nn2)O1
inactive: all assays above

CCN(CC)C(=O)[C@H](C)[C@H]1CC[C@@H](C[C@@H](C)n2cc(C#CCCCC#N)nn2)O1
inactive: all assays above

CCOC(=O)C#Cc1cn([C@H](C)CC2CCC([C@@H](C)C(=O)N(CC)CC)O2)nn1 (single isomer, unassigned)
inactive: all assays above

C[C@H](C[C@@H]1CC[C@H]([C@@H](C)C(=O)N2CCCC2)O1)n1cc(C#CCC2CCCC2)nn1
inactive: all assays above

CC(C)NC(=O)[C@H](C)[C@H]1CC[C@@H](C[C@@H](C)n2cc(C#CCOc3ccccc3)nn2)O1
inactive: all assays above

CC(C)NC(=O)[C@H](C)[C@H]1CC[C@@H](C[C@@H](C)n2cc(C#CCN3CCN(c4ccccc4)CC3)nn2)O1
inactive: all assays above

COc1cccc(OCC#Cc2cn([C@H](C)C[C@@H]3CC[C@H]([C@@H](C)C(=O)N(C)Cc4ccccc4)O3)nn2)c1OC
inactive: all assays above

C[C@H](CC1CCC([C@@H](C)C(=O)N(C)Cc2ccccc2)O1)n1cc(C#CCNC(=O)OCc2ccccc2)nn1 (single isomer, unassigned)
inactive: all assays above

CCN(CC)C(=O)[C@H](C)C1CCC(C[C@@H](C)n2cc(C#CCOC(=O)Nc3cccc(C)c3)nn2)O1 (single isomer, unassigned)
inactive: all assays above

CC(C)NC(=O)[C@H](C)[C@H]1CC[C@@H](C[C@@H](C)n2cc(C#CCOc3ccc(Br)cc3)nn2)O1
inactive: all assays above

CC(C)NC(=O)[C@H](C)[C@H]1CC[C@@H](C[C@@H](C)n2cc(C#CC3=CCCCC3)nn2)O1
inactive: all assays above

C[C@H](C[C@@H]1CC[C@H]([C@@H](C)C(=O)N(C)Cc2ccccc2)O1)n1cc(C#CCCCC#N)nn1
inactive: all assays above

CCC(=O)OCC#Cc1cn([C@H](C)CC2CCC([C@@H](C)C(=O)N(C)Cc3ccccc3)O2)nn1 (single isomer, unassigned)
inactive: all assays above
